Entries after “also recorded” stand apart in the source; their conditions may differ.
How the values were obtained:
PH domain of Cnk1 [1] = biological target: T1, PH domain of Cnk1 (Homo sapiens, UniProt Q969H4); assay: SPR binding to the Gst-tagged PH domain of Cnk1; details: read-out: Cnk1 binding Kd, SPR spectroscopy
T1 sequence (Q969H4 403-502 limits assumed): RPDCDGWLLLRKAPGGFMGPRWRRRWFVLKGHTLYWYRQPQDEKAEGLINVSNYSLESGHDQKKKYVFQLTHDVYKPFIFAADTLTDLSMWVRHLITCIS
How it was run: (§1)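 The Cnk1 PH domain was expressed with an N-terminal glutathione S-transferase fusion and captured on a CM5 chip with a Gst capture kit. Compound binding or PtdIns(3,4,5)P₃ displacement was run by SPR on a Biacore T200.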

wt-KRas NSCLC cells = assay: 3D growth inhibition; assay type: cell-based
How it was run: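 NSCLC lines were tested for mycoplasma and authenticated before study and every 2 months in culture. Anchorage-independent growth was measured in soft agarose using a modified 96-well method, with test compound present. IC50 values were derived for 3D growth inhibition.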

mut-KRas NSCLC cells = assay: 3D growth inhibition; assay type: cell-based; details: read-out: Growth inhibition IC50 mut-Ras; mean IC50, 3D growth; H2122, Calu1, H2009, H441, H358, H1573, H23, H1373, A549, H1944, H647
[2] = Pharmacokinetics in mice after intraperitoneal administration; assay type: in vivo; details: 10 mg/kg
wt-KRas NSCLC cell lines = assay: 2D growth on plastic of NSCLC cell line panel; assay type: cell-based; details: 72 hr
[3] = biological target: T2, Cnk1 and mut-KRas co-localization in HEK293 cells (Homo sapiens, UniProt Q969H4); assay: Confocal microscopy / FLIM of Cnk1-GFP and mut; assay type: cell-based
T2 sequence (Q969H4 1-720): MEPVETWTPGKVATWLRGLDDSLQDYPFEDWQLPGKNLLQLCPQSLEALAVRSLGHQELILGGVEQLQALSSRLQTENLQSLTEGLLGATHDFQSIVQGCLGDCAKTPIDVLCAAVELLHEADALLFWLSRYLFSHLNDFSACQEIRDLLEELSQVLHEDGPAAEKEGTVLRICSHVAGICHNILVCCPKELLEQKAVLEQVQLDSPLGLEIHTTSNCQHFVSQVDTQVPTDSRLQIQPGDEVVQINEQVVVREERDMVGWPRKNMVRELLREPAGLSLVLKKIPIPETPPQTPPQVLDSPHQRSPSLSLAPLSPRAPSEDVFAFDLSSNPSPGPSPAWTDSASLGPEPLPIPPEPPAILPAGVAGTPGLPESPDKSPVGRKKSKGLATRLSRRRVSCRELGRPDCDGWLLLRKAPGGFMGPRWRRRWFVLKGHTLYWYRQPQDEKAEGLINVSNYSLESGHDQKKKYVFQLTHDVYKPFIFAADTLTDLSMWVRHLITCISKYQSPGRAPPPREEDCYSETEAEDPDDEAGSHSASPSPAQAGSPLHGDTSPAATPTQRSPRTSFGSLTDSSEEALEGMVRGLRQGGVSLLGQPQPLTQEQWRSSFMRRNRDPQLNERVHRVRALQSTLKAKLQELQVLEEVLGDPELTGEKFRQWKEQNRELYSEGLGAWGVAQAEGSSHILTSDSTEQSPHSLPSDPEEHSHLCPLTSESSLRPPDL
How it was run: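 HEK293 cells co-expressed Cnk1-GFP and mut(G12D)-KRas-RFP and were incubated 1 hr with 50 μM test compound. Confocal laser scanning microscopy assessed membrane co-localization. FLIM average fluorescence lifetime was taken from co-localization images, with lifetime shortening from FRET indicating direct Cnk1–KRas interaction.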

[4] = tested on: PH domains of Pdpk1, Btk, Akt1, and Plekha7; assay: SPR binding selectivity against other PH domains
PH domain of Cnk1 [5] = biological target: T1, PH domain of Cnk1; assay: SPR displacement of PtdIns; assay type: binding; details: 50 μM
How it was run: as §1

[6] = tested on: mut-KRas(G12S) A549 xenograft; assay: Antitumor activity, A549 xenograft; assay type: in vivo, NOD-SCID mice; details: 200 mg/kg ip daily for up to 20 days
How it was run: (§2)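 About 10⁷ log-phase NSCLC cells in 0.2 mL PBS were injected subcutaneously into the flank of female NOD-SCID mice, 10 per group. Daily 200 mg/kg ip dosing began at tumor volumes of 50–150 mm³, for 20 days (A549, H441) or 21 days (H1975). Caliper volumes were taken twice weekly and body weight weekly. P values were computed at end of dosing.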

[7] = tested on: mut-KRasG12V H441 xenograft; assay: Antitumor activity, H441 xenograft; assay type: in vivo, NOD-SCID mice; details: 200 mg/kg ip daily for up to 20 days
How it was run: as §2

[8] = tested on: wt-KRas H1975 NSCLC xenograft; assay: Antitumor activity, H1975 xenograft; assay type: in vivo, NOD-SCID mice; details: 200 mg/kg ip daily for 21 days
How it was run: as §2

[9] = Mouse body weight during treatment; assay type: in vivo, NOD-SCID mice; details: PHT-7.3 treatment, 200 mg/kg ip daily
How it was run: as §2

mut-KRas cells = assay: Cell proliferation in a small group of mut-KRas cells; assay type: cell-based
How it was run: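 Cells were exposed to test compound for 72 hr. Growth was then read by XTT cell viability assay.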

Cell migration = assay: Cell migration; assay type: cell-based
RalB and Rho activation = assay: Western blot / GTP activation of downstream K-Ras signaling in mut-KRAS cells; assay type: cell-based; details: panel of mut-KRAS cells, 24 hr
How it was run: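 Mut-KRas NSCLC cells were exposed 24 hr to 25 μM test compound; A549 received a concentration range. Western blots used rabbit monoclonal phospho- and total-protein antibodies. RalA, RalB, Rho and Ras GTP levels were measured with activation kits per manufacturer instructions.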

[10] = tested on: p-Egfr, activated RalB and Rho in A549 NSCLC tumor xenografts; assay: Western blot / GTP activation of downstream signaling in A549 tumor xenografts; assay type: in vivo, mice; details: 200 mg/kg ip
How it was run: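 A549 xenograft tumors were sampled at 4 and 24 hr after a single 200 mg/kg ip dose, and 4 hr after the last dose of 6 days' daily dosing, 4 mice per time point. Blots probed phospho-Egfr Tyr1068 and other signaling proteins. RalA/B, Rho and total Ras GTP were measured by activation kits.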

Q: What does the source list for Cc1ccc(-c2csc(Cn3nc(CC4OCCCO4)c4ccccc4c3=O)n2)cc1 [PHT-7.3]?
A: Kd (PH domain of Cnk1 [1]): 4.7 µM; IC50 (wt-KRas NSCLC cells; read-out: Growth inhibition IC50 wt-KRas, mean IC50, 3D growth, H266, H1299, H1975, H3255, H1437, H2023): 69 µM; 3D anchorage independent growth of wt-KRas cells (wt-KRas NSCLC cells; soft agarose, except H1437 and H2023): still not inhibited; IC50 (mut-KRas NSCLC cells): 19 µM; Pharmacokinetics Cl [2]: 133 mL·min/kg; Pharmacokinetics t½β [2]: 4.33 h; 2D growth of wt-KRas NSCLC cell lines (wt-KRas NSCLC cell lines): not inhibited except for two lines H1437 and H2023; Binding of Cnk1 to mut-KRAS by FLIM lifetime ([3]; FLIM lifetime plots, compound-treated cells): inhibited the binding of Cnk1 to mut-KRAS; also recorded: inhibited Cnk1 interaction with mut-KRAS; Co-localization of Cnk1 and mut-KRas at the cell plasma membrane ([3]; confocal microscopy, HEK293 cells, 50 μM, 1 hr): blocked the co-localization; Binding to PH domain of Cnk1 compared to PH domains of Pdpk1, Btk, Akt1, and Plekha7 [4]: selective binding; Displacement of PtdIns(3,4,5)P3 binding to the PH domain of Cnk1 (PH domain of Cnk1 [5]): displaced; also recorded: displacement of PtdIns([3],[4],[5])P3 binding; Antitumor activity, A549 xenograft [6]: cytostatic antitumor activity; Antitumor activity, H441 xenograft [7]: cytostatic antitumor activity; Antitumor activity, H1975 xenograft [8]: not in the wt-KRas H1975 NSCLC xenograft; Body weight [9]: no loss of body weight; Cell proliferation, small group of mut-KRas cells (mut-KRas cells): inhibit cell proliferation; Cell migration (Cell migration): inhibited; RalB and Rho activation in mut-KRAS cells (RalB and Rho activation): decreased RalB and Rho activation; Activated RalB and Rho signaling in tumor xenografts [10]: down-regulation of activated RalB and Rho signaling; p-Egfr level in tumor xenografts [10]: increased levels of p-Egfr
